pIC50: −log10 of the molar value. One block for each compound: values may come before it.
Key:
[1] = system: MCF7; assay: Antiproliferative activity against human MCF7 cells after 48 hrs by sulforhodamine B assay; type: functional, cell-based; conditions: MCF7, 48 h
In short: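 MCF-7 cells seeded at 5×10^4–10^5 cells/well, allowed to attach 24 h, then exposed to 0, 5, 12.5, 25 and 50 µg/mL for 48 h. Compounds were dissolved in DMSO and diluted with saline; controls got vehicle only; four wells per concentration. Cells fixed with cold 50% TCA, stained with 0.4% SRB, dye solubilised in 10 mM tris pH 10.5, OD read at 564 nm. Survival fraction = OD treated/OD control; IC50 taken from the survival-versus-concentration plot.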

[2] = system: MCF7; assay: Potency index, ratio of doxorubicin IC50 to compound IC50 for antiproliferative activity against human MCF7 cells; type: functional
[3] = system: MCF7; assay: Cell cycle arrest in human MCF7 cells assessed as increase in accumulation at pre-G1 phase at 7.1 uM after 24 hrs by propidium iodide staining-based flow cytometry relative to control; type: functional
In short: (§1)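 MCF-7 cells treated 24 h with 7.10 µM. Cells washed with ice-cold PBS, fixed in ice-cold 70% ethanol, resuspended with 0.1 mg/mL RNase and stained with propidium iodide. DNA content read by FACSCalibur flow cytometry to give phase distribution (pre-G1/sub-G1, G1, S, G2/M).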

[4] = system: MCF7; assay: Cell cycle arrest in human MCF7 cells assessed as increase in accumulation at G2/M phase at 7.1 uM after 24 hrs by propidium iodide staining-based flow cytometry relative to control; type: functional; in short: as §1
[5] = system: MCF7; assay: Cell cycle arrest in human MCF7 cells assessed as accumulation at G1 phase at 7.1 uM after 24 hrs by propidium iodide staining-based flow cytometry (reference value: 66.4%); type: functional; in short: as §1
[6] = system: MCF7; assay: Cell cycle arrest in human MCF7 cells assessed as accumulation at G2/M phase at 7.1 uM after 24 hrs by propidium iodide staining-based flow cytometry (reference value: 7.2%); type: functional; in short: as §1
[7] = system: MCF7; assay: Cell cycle arrest in human MCF7 cells assessed as accumulation at S phase at 7.1 uM after 24 hrs by propidium iodide staining-based flow cytometry (reference value: 25.2%); type: functional; in short: as §1
[8] = system: MCF7; assay: Induction of apoptosis in human MCF7 cells assessed as necrotic cells at 7.1 uM after 24 hrs by Annexin V-FITC/propidium iodide staining based flow cytometry (reference value: 0.1%); type: functional
[9] = system: MCF7; assay: Induction of apoptosis in human MCF7 cells assessed as late apoptotic cells at 7.1 uM after 24 hrs by Annexin V-FITC/propidium iodide staining based flow cytometry (reference value: 0.3%); type: functional
[10] = system: MCF7; assay: Induction of apoptosis in human MCF7 cells assessed as early apoptotic cells at 7.1 uM after 24 hrs by Annexin V-FITC/propidium iodide staining based flow cytometry (reference value: 0.7%); type: functional
[11] = system: MCF7; assay: Induction of apoptosis in human MCF7 cells assessed as viable cells at 7.1 uM after 24 hrs by Annexin V-FITC/propidium iodide staining based flow cytometry (reference value: 99.9%); type: functional
[12] = system: MCF7; assay: Induction of apoptosis in human MCF7 cells assessed as early apoptotic cells at 7.1 uM after 24 hrs by Annexin V-FITC/propidium iodide staining based flow cytometry relative to control; type: functional
[13] = system: MCF7; assay: Induction of apoptosis in human MCF7 cells assessed as BAX expression levels at 7.1 uM after 24 hrs by SYBR Green dye-based RT-PCR analysis (reference value: 196 IU/ml); type: functional
[14] = system: MCF7; assay: Induction of apoptosis in human MCF7 cells assessed as Bcl2 expression levels at 7.1 uM after 24 hrs by SYBR Green dye-based RT-PCR analysis (reference value: 538306 IU/ml); type: functional
[15] = system: MCF7; assay: Induction of apoptosis in human MCF7 cells assessed as p53 expression levels at 7.1 uM after 24 hrs by SYBR Green dye-based RT-PCR analysis (reference value: 244 IU/ml); type: functional
[16] = system: MCF7; assay: Induction of apoptosis in human MCF7 cells assessed as active caspase3 expression levels at 7.1 uM after 24 hrs by SYBR Green dye-based RT-PCR analysis (reference value: 75 IU/ml); type: functional
[17] = target: DNA topoisomerase 2-beta (Homo sapiens, UniProt Q02880); assay: Inhibition of human topoisomerase 2beta after 2 hrs at 37 degC by ELISA
Sequence of DNA topoisomerase 2-beta (Q02880 whole entry): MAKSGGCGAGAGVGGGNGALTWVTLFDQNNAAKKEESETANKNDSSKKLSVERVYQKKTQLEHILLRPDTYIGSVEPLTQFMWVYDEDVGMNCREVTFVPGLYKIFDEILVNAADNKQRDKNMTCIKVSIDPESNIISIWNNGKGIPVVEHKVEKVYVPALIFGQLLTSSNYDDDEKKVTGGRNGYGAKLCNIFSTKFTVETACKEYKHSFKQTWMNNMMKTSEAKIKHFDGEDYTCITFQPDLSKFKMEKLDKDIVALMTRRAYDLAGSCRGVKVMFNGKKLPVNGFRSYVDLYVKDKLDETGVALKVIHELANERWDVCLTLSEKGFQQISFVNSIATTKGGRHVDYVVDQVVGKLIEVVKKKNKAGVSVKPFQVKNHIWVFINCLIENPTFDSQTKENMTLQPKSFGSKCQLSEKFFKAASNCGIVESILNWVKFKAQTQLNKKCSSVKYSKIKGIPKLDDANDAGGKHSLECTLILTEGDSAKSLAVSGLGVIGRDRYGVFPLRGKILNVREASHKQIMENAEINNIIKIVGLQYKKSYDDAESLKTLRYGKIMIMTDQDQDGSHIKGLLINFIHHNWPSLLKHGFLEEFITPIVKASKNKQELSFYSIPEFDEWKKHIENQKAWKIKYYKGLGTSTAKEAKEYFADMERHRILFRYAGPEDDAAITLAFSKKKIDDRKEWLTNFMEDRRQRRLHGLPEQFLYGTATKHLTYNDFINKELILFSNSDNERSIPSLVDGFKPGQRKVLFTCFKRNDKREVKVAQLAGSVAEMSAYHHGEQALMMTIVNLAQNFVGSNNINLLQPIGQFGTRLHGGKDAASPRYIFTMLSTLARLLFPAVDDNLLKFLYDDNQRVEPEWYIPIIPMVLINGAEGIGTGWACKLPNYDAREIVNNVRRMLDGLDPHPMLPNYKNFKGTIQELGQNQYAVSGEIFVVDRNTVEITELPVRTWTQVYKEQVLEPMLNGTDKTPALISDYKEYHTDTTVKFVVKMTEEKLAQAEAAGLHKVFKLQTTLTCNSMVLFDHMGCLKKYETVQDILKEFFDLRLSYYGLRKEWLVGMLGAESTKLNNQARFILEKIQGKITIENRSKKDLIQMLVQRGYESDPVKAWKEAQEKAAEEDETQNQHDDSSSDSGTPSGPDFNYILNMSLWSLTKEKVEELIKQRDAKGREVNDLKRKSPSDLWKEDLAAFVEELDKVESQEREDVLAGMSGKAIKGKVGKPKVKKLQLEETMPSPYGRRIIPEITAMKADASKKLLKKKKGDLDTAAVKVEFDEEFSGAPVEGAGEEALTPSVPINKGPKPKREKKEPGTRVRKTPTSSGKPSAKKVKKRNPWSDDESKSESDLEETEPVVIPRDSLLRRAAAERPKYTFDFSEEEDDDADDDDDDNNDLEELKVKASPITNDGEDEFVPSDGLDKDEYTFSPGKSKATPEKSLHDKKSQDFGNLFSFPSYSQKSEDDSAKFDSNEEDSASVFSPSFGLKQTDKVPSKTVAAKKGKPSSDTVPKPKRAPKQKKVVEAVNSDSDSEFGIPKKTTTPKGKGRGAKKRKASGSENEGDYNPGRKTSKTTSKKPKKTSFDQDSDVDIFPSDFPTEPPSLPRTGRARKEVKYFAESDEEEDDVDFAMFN
In short: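 Sandwich ELISA: standard or sample incubated 2 h at 37°C, then biotin-antibody 1 h at 37°C, then HRP-avidin 1 h at 37°C, then TMB 15–30 min at 37°C in the dark. OD read at 450 nm.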

[18] = target: T1, Vascular endothelial growth factor receptor 2 (Homo sapiens, UniProt P35968); assay: Inhibition of human VEGFR2 after 2 hrs by ELISA
T1 sequence (P35968 whole entry): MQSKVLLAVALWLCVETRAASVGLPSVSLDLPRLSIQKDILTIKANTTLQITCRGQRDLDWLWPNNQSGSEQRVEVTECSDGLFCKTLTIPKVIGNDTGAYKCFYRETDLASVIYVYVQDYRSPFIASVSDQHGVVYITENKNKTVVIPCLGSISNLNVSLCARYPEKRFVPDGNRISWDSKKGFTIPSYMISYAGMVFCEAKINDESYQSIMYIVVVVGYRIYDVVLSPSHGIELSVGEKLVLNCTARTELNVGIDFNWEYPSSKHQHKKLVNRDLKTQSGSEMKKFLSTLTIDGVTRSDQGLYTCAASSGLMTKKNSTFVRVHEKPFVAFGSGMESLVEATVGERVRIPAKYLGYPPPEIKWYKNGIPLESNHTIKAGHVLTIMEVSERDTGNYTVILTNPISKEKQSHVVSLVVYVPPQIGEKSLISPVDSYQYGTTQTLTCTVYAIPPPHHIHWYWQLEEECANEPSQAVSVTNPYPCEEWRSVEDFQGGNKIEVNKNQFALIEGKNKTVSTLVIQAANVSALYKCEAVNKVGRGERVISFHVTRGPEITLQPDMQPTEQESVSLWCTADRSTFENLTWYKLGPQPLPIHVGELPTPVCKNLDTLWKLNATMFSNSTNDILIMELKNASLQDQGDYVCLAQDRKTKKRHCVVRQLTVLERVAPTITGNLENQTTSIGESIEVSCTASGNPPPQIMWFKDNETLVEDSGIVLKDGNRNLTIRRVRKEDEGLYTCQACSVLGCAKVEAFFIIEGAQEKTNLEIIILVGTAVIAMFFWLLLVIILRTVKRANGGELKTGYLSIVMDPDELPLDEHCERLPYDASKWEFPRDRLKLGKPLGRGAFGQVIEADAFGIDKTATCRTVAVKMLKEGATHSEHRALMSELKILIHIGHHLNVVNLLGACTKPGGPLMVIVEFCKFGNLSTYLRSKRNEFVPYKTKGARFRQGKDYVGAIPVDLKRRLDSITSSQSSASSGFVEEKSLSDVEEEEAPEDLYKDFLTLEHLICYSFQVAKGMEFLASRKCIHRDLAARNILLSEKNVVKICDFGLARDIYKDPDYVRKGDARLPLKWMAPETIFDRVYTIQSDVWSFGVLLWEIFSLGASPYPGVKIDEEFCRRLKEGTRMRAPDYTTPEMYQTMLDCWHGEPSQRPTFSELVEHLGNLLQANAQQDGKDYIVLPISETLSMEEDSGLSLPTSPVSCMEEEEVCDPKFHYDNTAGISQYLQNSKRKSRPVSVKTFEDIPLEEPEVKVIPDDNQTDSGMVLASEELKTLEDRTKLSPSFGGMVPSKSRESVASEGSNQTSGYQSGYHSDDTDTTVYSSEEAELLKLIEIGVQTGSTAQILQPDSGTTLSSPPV

[19] = target: T1, Vascular endothelial growth factor receptor 2; assay: Potency index, ratio of sorafenib IC50 to compound IC50 for inhibition of human VEGFR2
[20] = system: MCF7; assay: Cell cycle arrest in human MCF7 cells assessed as accumulation at subG1 phase at 7.1 uM after 24 hrs by propidium iodide staining-based flow cytometry (reference value: 1.2%); type: functional; in short: as §1

Structure (SMILES): Cc1cccc(Cl)c1NC(=O)Nc1nnc2c3c4c(sc3ncn12)CCCC4
pIC50 [1]: 4.54

Structure (SMILES): S=C(Nc1ccc(Br)cc1)Nc1ccc(Nc2ncnc3sc4c(c23)CCCC4)cc1
pIC50 [1]: 5.02 | Ratio IC50 [2]: 1.03 - 1.5

Structure (SMILES): Cc1cccc(Cl)c1-n1c(-c2ccc(Br)cc2)co/c1=N\c1ccc(Nc2ncnc3sc4c(c23)CCCC4)cc1
pIC50 [1]: 3.63

Structure (SMILES): O=C(NNc1ncnc2sc3c(c12)CCCC3)Nc1ccc(Cl)c(C(F)(F)F)c1
pIC50 [1]: 4.27

Structure (SMILES): Cc1cccc(Cl)c1NC(=O)Nc1ccc(Nc2ncnc3sc4c(c23)CCCC4)cc1
pIC50 [1]: 4.27

Structure (SMILES): Cc1ccc(NC(=S)Nc2ccc(Nc3ncnc4sc5c(c34)CCCC5)cc2)cc1
pIC50 [1]: 4.25

Structure (SMILES): S=C(Nc1ccccc1)Nc1nnc2c3c4c(sc3ncn12)CCCC4
pIC50 [1]: 4.09

Structure (SMILES): O=C(Nc1cc(C(F)(F)F)ccc1F)Nc1nnc2c3c4c(sc3ncn12)CCCC4
pIC50 [1]: 4.14

Structure (SMILES): Cc1cccc(NC(=S)Nc2ccc(Nc3ncnc4sc5c(c34)CCCC5)cc2)c1
pIC50 [1]: 4.41

Structure (SMILES): O=C(Nc1ccc(Nc2ncnc3sc4c(c23)CCCC4)cc1)Nc1c(Cl)cccc1Cl
pIC50 [1]: 3.99

Structure (SMILES): COc1cccc2c1C(=O)c1c(O)c3c(c(O)c1C2=O)C[C@@](O)(C(=O)CO)C[C@@H]3O[C@H]1C[C@H](N)[C@H](O)[C@H](C)O1 [DOXORUBICIN]
pIC50 [1]: 4.97 | Activity [13]: 1824021 IU/ml | Activity [14]: 8 IU/ml | Activity [15]: 1271.6 IU/ml | Activity [16]: 363940 IU/ml | pIC50 [17]: 5.46

Structure (SMILES): O=C(NNc1ncnc2sc3c(c12)CCCC3)Nc1cc(C(F)(F)F)ccc1F
pIC50 [1]: 4.55

More lines, main results first:

pIC50 [1]: 4.00
Structure (SMILES): Cc1cccc(NC(=S)Nc2nnc3c4c5c(sc4ncn23)CCCC5)c1

pIC50 [1]: 4.10
Structure (SMILES): COc1ccc(NC(=S)Nc2ccc(Nc3ncnc4sc5c(c34)CCCC5)cc2)cc1

pIC50 [1]: 4.32
Structure (SMILES): S=C(Nc1ccccc1)Nc1ccc(Nc2ncnc3sc4c(c23)CCCC4)cc1

pIC50 [1]: 4.29
Structure (SMILES): O=C(Nc1ccc(Nc2ncnc3sc4c(c23)CCCC4)cc1)Nc1cccc(C(F)(F)F)c1

pIC50 [1]: 5.15 | pIC50 [17]: 5.03 | pIC50 [18]: 6.70 | Ratio IC50 [19]: 2.1
Structure (SMILES): O=C(Nc1ccc(Nc2ncnc3sc4c(c23)CCCC4)cc1)Nc1ccc(Cl)c(C(F)(F)F)c1
Ratio IC50 [2]: 1.03 - 1.5 | fold change (FC) [3]: 15.1 | fold change (FC) [4]: 2.2 | Activity [5]: 36.3% | Activity [6]: 16.3% | Activity [7]: 29.2% | Activity [8]: 3% | Activity [9]: 7% | Activity [10]: 21% | Activity [11]: 69% | fold change (FC) [12]: 30 | Activity [13]: 389968 IU/ml | Activity [14]: 131 IU/ml | Activity [15]: 77214 IU/ml | Activity [16]: 64223 IU/ml | Activity [20]: 18.2%

pIC50 [1]: 4.29
Structure (SMILES): S=C(Nc1ccc(Cl)cc1)Nc1ccc(Nc2ncnc3sc4c(c23)CCCC4)cc1

pIC50 [1]: 4.05
Structure (SMILES): O=C(NNc1ncnc2sc3c(c12)CCCC3)Nc1c(Cl)cccc1Cl

pIC50 [1]: 4.16
Structure (SMILES): O=C(Nc1cccc(C(F)(F)F)c1)Nc1nnc2c3c4c(sc3ncn12)CCCC4

pIC50 [1]: 4.28
Structure (SMILES): Cc1cccc(Cl)c1NC(=S)Nc1ccc(Nc2ncnc3sc4c(c23)CCCC4)cc1

pIC50 [1]: 4.04
Structure (SMILES): Cc1cccc(Cl)c1NC(=O)NNc1ncnc2sc3c(c12)CCCC3

pIC50 [1]: 4.64
Structure (SMILES): O=C(NNc1ncnc2sc3c(c12)CCCC3)Nc1cccc(C(F)(F)F)c1

pIC50 [1]: 4.99
Structure (SMILES): O=C(Nc1ccc(Nc2ncnc3sc4c(c23)CCCC4)cc1)Nc1cc(C(F)(F)F)ccc1F
Ratio IC50 [2]: 1.03 - 1.5

pIC50 [1]: 4.43
Structure (SMILES): Brc1ccc(-c2cs/c(=N\c3ccc(Nc4ncnc5sc6c(c45)CCCC6)cc3)n2-c2ccccc2)cc1
